The source of these data is PubChem BioAssay.

The nature of assay [1]: inhibitors of TNFa-induced NFkB p65 translocation, primary screen, imaging, HUVEC, MLSMR starter and 10KST1 sets (AID 438).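 Further: compound added about 3h40 before a 20 min TNFalpha stimulation.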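 On inhibition: signal is the nuclear over cytoplasmic p65 intensity ratio per well.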 To be noted: HUVEC TNFa-induced p65 nuclear translocation; cell count: measured here: nuclei count (cytotoxicity indicator), at 2.08 µM; inhibition: at 2 µM, stronger effect = higher value, 0% TNFa-plus-vehicle, 100% no-TNFa wells.
The nature of assay [2]: inhibitors of mutant huntingtin aggregation, primary screen, imaging, exon1htt(103Q)mCFP cells, high-content imaging (AID 483;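 active means visual image review flags a hit and inhibition of aggregation exceeds 20%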;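 further: compound exposure lasted 3 days before fixation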;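 on nuclei count: percent of the per-plate median nuclei count of sample wells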). The settings on record: exon1htt(103Q)mCFP cell line, aggregate imaging, at 2 µM; inhibition of aggregation: stronger effect = higher value; nuclei count: measured here: cell count, toxicity.
Assay [3] is described as follows: inhibitors of E-selectin induction by TNFa, primary screen, imaging, HUVEC, immunofluorescence, MLSMR starter and 10KST1 sets (AID 487;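 active means visually confirmed hit in the image check and inhibition above 20%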;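 on inhibition: signal is fraction of cell area covered by stained E-selectin grains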;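 on nuclei count: 100% = median nuclei count of all wells on the same plate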). To be noted: HUVEC TNFalpha-induced E-selectin immunofluorescence imaging, at 2 µM; inhibition: stronger effect = higher value; nuclei count: measured here: cell number, toxicity.
The target in assay [4] is Voltage-gated potassium channel subunit beta-2 (Rattus norvegicus) (UniProt P62483). In words: KvBeta enzyme negative modulators, primary screen, biochemical, NADPH fluorescence (AID 622;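 active means fluorescence slope higher than the sample average by over 3 SD, cut at about -0.22 in these data, passing the limit was not always enough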;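 further: slope of raw intensity against log time taken from 70 to 1610 s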). The settings on record: recombinant KvBeta, 4-cyanobenzaldehyde reduction, at 10 µM, stronger effect = higher value.
Sequence of Voltage-gated potassium channel subunit beta-2 (Rattus norvegicus) (P62483 whole entry, looked up): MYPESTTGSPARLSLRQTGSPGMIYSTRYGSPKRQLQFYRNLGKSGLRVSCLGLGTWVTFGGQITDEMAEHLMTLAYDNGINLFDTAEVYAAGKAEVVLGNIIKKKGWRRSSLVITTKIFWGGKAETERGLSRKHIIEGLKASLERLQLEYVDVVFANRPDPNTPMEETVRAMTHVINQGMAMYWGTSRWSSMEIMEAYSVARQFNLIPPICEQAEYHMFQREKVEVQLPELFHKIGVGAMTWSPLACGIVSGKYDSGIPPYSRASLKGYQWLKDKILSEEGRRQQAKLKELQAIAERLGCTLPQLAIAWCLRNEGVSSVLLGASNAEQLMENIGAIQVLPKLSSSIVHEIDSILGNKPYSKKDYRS
Assay [5] has the same target. Put plainly: KvBeta positive modulators, primary screen, biochemical, NADPH fluorescence (AID 623;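 active means NADPH fluorescence slope more negative than the mean of all samples by about 3 SD, 99.7% confidence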;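 further: fluorescence intensity change per second fitted from 20 to 320 s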). The settings on record: Recombinant KvBeta, NADPH fluorescence decrease slope, 10 min; at 10 µM; stronger effect = lower value.
Assay [6] addresses Muscarinic acetylcholine receptor M4 (Homo sapiens) (UniProt P08173). In words: compounds altering M4/GIRK thallium flux, either direction, primary screen, M4 allosteric agonist project, cell-based, HEK293 M4/GIRK, BTC-AM (AID 625;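 active means fluorescence slope after compound addition differing from the mean of all tested samples at 99.7% confidence, mostly higher but some lower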;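 further: thallium influx through GIRK channels coupled to M4 in HEK293 cells with BTC-AM dye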). The settings on record: at 10 µM, actives lie on both sides. Put shortly:
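Material: HEK293 cells with M4 receptor and GIRK channels; Times: cells overnight at 37 °C, BTC-AM loading 1 h, reads 2 min total; Technique: kinetic BTC-AM fluorescence sampled at 1 Hz, 10 s pre-addition baseline; Read-out basis: slope over 15–24 s of trace normalized to starting intensity; Controls: carbachol positive, DMSO negative.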

A short description of assay [7]: inhibitors of Sendai virus-induced IRF3 signaling, primary screen, TLR/RLR signaling modifier project, cell-based, Sendai virus stimulus, luciferase, 10K MLSCN set (AID 602276;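 active means inhibition at or above 50% at 10 µM; inactive means inhibition below 50%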;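 further: firefly luciferase from ISG56 promoter only with Renilla not read in this screen; 0% = Sendai virus plus DMSO and 100% = medium plus DMSO without virus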). The settings on record: HEK293 RL24 IRF3 luciferase reporter, at 10 µM, stronger effect = higher value.
Assay [8] can be described thus: inhibitors of poly I:C-induced TLR3 signaling, primary screen, cell-based, poly I:C stimulus, luciferase, 10K MLSCN set (AID 602277;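 active means inhibition of the reporter signal at or above 50%; inactive means inhibition below 50%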). The settings on record: HEK293-TLR3 RL24 IRF3 luciferase reporter, at 10 µM, stronger effect = higher value.

The structures appear in SMILES notation. Calls of active or inactive are those of the source.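 How the source made its calls, unless noted: active means inhibition above 20% together with a positive visual image hit; inconclusive means visual image hit but inhibition not above 20%; inactive means no visual image hit.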

Sequence of Muscarinic acetylcholine receptor M4 (Homo sapiens) (P08173 whole entry, looked up): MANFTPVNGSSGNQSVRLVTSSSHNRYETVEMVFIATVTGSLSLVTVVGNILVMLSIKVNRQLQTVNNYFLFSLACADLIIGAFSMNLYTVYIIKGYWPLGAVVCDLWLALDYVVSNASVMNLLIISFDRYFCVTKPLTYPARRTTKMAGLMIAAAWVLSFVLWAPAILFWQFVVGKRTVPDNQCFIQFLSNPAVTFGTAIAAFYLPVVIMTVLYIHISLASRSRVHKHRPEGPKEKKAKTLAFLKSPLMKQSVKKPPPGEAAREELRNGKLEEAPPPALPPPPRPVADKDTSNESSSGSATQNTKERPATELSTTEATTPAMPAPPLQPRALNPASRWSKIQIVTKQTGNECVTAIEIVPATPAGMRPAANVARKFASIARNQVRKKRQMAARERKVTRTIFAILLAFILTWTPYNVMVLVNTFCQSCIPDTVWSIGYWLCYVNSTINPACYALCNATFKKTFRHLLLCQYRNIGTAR

A word on the inhibition: it is the drop in the measured response relative to a control, in per cent. For the compound `CCCn1c(N2CCN(CC(=O)Nc3ccc4c(c3)OCCO4)CC2)nc2ccccc21`, the cell count in assay [1] is 411. Also, the inhibition in assay [1] was -11% (inactive); in assay [3], -98.9% (inactive); in assay [7], 4.25% (inactive); in assay [8] it was 20.1% (inactive). The inhibition of aggregation in assay [2] is 1.8% (inactive). For the same compound, the nuclei count in assay [2] was found to be 103%; in assay [3] it was 74.4%. The fluorescence slope in assay [4] was -0.526 (inactive); in assay [6] it was 0.00376 (inactive). Further, the NADPH fluorescence slope in assay [5] is -0.000207 (inactive).
Turning to `COc1cccc(Oc2ccc(N)cn2)c1`, the cell count in assay [1] was determined as 392. The inhibition was -4.4% (inactive) in assay [1], -126% (inactive) in assay [3], -7.7% (inactive) in assay [7] and 1.94% (inactive) in assay [8]. In addition, in assay [2], the inhibition of aggregation is -4.1% (inactive). The nuclei count in assay [2] was found to be 100%; in assay [3], 114%. Besides, the results for the fluorescence slope in assay [4] and in assay [6] were -0.537 (inactive) and 0.0033 (inactive), respectively. In assay [5], the NADPH fluorescence slope was -0.000148 (inactive).
`CCCN1C(=O)SC(CC(=O)Nc2ccc(Br)cc2)C1=O` (centres undefined): in assay [1], the cell count came out at 246. Moreover, the inhibition is -7.8% (inactive) in assay [1], -47.8% (inactive) in assay [3], -2.25% (inactive) in assay [7] and 7.35% (inactive) in assay [8]. The inhibition of aggregation in assay [2] is -2.4% (inactive). Besides, the nuclei count in assay [2] came to 96.5%; in assay [3], 104%. The fluorescence slope in assay [4] is -0.444 (inactive); in assay [6], 0.00512 (inactive). Further, the NADPH fluorescence slope in assay [5] is 2.7e-05 (inactive).
As to `CC(Oc1ccc(Cl)cc1Cl)c1nc(-c2ccc(NC(=O)c3cccnc3)cc2)no1` (centres undefined), the cell count in assay [1] worked out at 413. The inhibition in assay [1] was 6.5% (inactive); in assay [3], -60.6% (inactive); in assay [7], 1.84% (inactive); in assay [8], -74.3% (inactive). The inhibition of aggregation in assay [2] was -6.9% (inactive). Besides, the values for the nuclei count in assay [2] and in assay [3] were 89.5% and 112%, respectively. Further, the results for the fluorescence slope in assay [4] and in assay [6] were -0.641 (inactive) and 0.00494 (inactive), respectively. Also, the NADPH fluorescence slope in assay [5] is 4.9e-05 (inactive).
Consider `Cc1nc(NC2=NCN(CCCN3CCOCC3)CN2)nc2c(C)cccc12`, for which the cell count in assay [1] worked out at 552. For the same compound, the inhibition in assay [1] is 12.1% (inactive); in assay [3] it was 35.4% (inactive); in assay [7], 26.7% (inactive); in assay [8] it was 31.4% (inactive). In assay [2], the inhibition of aggregation was 0.1% (inactive). For the same compound, the nuclei count in assay [2] came to 73.7%; in assay [3], 97.1%. Besides, the fluorescence slope was -0.571 (inactive) in assay [4] and 0.00567 (inactive) in assay [6]. Besides, the NADPH fluorescence slope in assay [5] was -6.5e-05 (inactive).
For the compound `O=C(CCCCn1c(=O)[nH]c2ccsc2c1=O)NCc1cccnc1`, the cell count in assay [1] amounted to 684. The inhibition is -1% (inactive) in assay [1], 3.5% (inactive) in assay [3], 17% (inactive) in assay [7] and 15.3% (inactive) in assay [8]. For the same compound, the inhibition of aggregation in assay [2] is 5% (inactive). Moreover, the nuclei count in assay [2] turned out to be 99.7%; in assay [3], 119%. The results for the fluorescence slope in assay [4] and in assay [6] were -0.46 (inactive) and 0.00456 (inactive), respectively. In addition, in assay [5], the NADPH fluorescence slope was -5.1e-05 (inactive).
With `O=C(NCc1ccc2c(c1)OCO2)c1cc2n(n1)C(C(F)(F)F)CC(c1ccc3c(c1)OCO3)N2` (centres undefined), in assay [1], the cell count amounted to 407. The inhibition in assay [1] was -1.6% (inactive); in assay [3], -32% (inactive); in assay [7] it was 18.5% (inactive); in assay [8], 24.4% (inactive). Further, the inhibition of aggregation in assay [2] is 26.5% (inactive). For the same compound, the results for the nuclei count in assay [2] and in assay [3] were 89.1% and 106%, respectively. Also, the fluorescence slope is -0.558 (inactive) in assay [4] and 0.0053 (inactive) in assay [6]. Further, the NADPH fluorescence slope in assay [5] was -4.2e-05 (inactive).
On to `COc1ccccc1OCc1ccc(C(=O)OCC2CCCO2)o1` (centres undefined), for which the cell count in assay [1] was determined as 640. Also, the inhibition was -5% (inactive) in assay [1], 0.1% (inactive) in assay [3], -10.8% (inactive) in assay [7] and -24.7% (inactive) in assay [8]. In addition, the inhibition of aggregation in assay [2] was -10.7% (inactive). Also, the nuclei count amounted to 73.2% in assay [2] and 113% in assay [3]. The fluorescence slope is -0.503 (inactive) in assay [4] and 0.00535 (inactive) in assay [6]. Also, in assay [5], the NADPH fluorescence slope is -0.000334 (inactive).
On to `CCOC(=O)N1CCN(c2cc(=O)n(-c3ccc(OCC)cc3)c(=O)[nH]2)CC1`, for which, in assay [1], the cell count turned out to be 551. Besides, the inhibition in assay [1] is -10% (inactive); in assay [3], -26.9% (inactive); in assay [7], 3.3% (inactive); in assay [8], 10.8% (inactive). Further, the inhibition of aggregation in assay [2] is 9.3% (inactive). The results for the nuclei count in assay [2] and in assay [3] were 109% and 112%, respectively. Besides, the fluorescence slope in assay [4] was -0.431 (inactive); in assay [6], 0.00574 (inactive). Also, the NADPH fluorescence slope in assay [5] is 0.0001 (inactive).
In the case of `CCOCCCNC(=O)c1ccc2c(c1)ncn2C1CCCC1`, the cell count in assay [1] is 573. The inhibition was -4.8% (inactive) in assay [1], -12% (inactive) in assay [3], -12.4% (inactive) in assay [7] and -122% (inactive) in assay [8]. Further, the inhibition of aggregation in assay [2] is -5.5% (inactive). The nuclei count was 100% in assay [2] and 94.4% in assay [3]. Also, the fluorescence slope was -0.495 (inactive) in assay [4] and 0.00159 (inactive) in assay [6]. In addition, the NADPH fluorescence slope in assay [5] was 4.4e-05 (inactive).
In the case of `O=c1c2cn[nH]c2nc(SCc2ccc3c(c2)OCCO3)n1-c1ccccc1`, the cell count in assay [1] amounted to 488. Also, the inhibition in assay [1] is 15.8% (inactive); in assay [3] it was -27.1% (inactive); in assay [7] it was 7.97% (inactive); in assay [8] it was 9.23% (inactive). The inhibition of aggregation in assay [2] is 4.8% (inactive). The nuclei count came out at 112% in assay [2] and 107% in assay [3]. The fluorescence slope in assay [4] was -0.508 (inactive); in assay [6] it was 0.0074 (inactive). The NADPH fluorescence slope in assay [5] was 1.3e-05 (inactive).
On to `CCOc1ccc(-c2nnc(N(CC)C(=O)C3CCC3)s2)cc1`, for which the cell count in assay [1] was determined as 440. The inhibition is 9.7% (inactive) in assay [1], -32% (inactive) in assay [3], -19.2% (inactive) in assay [7] and -80.4% (inactive) in assay [8]. The inhibition of aggregation in assay [2] was 3.2% (inactive). In addition, the nuclei count was 103% in assay [2] and 111% in assay [3]. Further, the fluorescence slope is -0.461 (inactive) in assay [4] and 0.00526 (inactive) in assay [6]. Further, the NADPH fluorescence slope in assay [5] was 2e-05 (inactive).
For the compound `CN(C)c1ccc(NC(=O)CSCc2nc3c(nnn3Cc3ccc(F)cc3)c(=O)[nH]2)cc1`, in assay [1], the cell count was determined as 579. Further, the inhibition in assay [1] was 7.1% (inactive); in assay [3], -72.4% (inactive); in assay [7], 10.7% (inactive); in assay [8] it was 15.6% (inactive). Besides, the inhibition of aggregation in assay [2] is -8.4% (inactive). Besides, the values for the nuclei count in assay [2] and in assay [3] were 105% and 114%, respectively. Also, the fluorescence slope in assay [4] was -0.204 (inactive); in assay [6], 0.00529 (inactive). In addition, in assay [5], the NADPH fluorescence slope is -6.4e-06 (inactive).
Take `COC(=O)c1ccccc1S(=O)(=O)N(Cc1cc2cc3c(cc2[nH]c1=O)OCO3)C1CCCCC1`: the cell count in assay [1] stood at 532. Besides, the inhibition was -3.6% (inactive) in assay [1], -71.1% (inactive) in assay [3], -3.7% (inactive) in assay [7] and -14.5% (inactive) in assay [8]. The inhibition of aggregation in assay [2] is -4.8% (inactive). Also, the nuclei count worked out at 134% in assay [2] and 161% in assay [3]. In addition, the results for the fluorescence slope in assay [4] and in assay [6] were -0.487 (inactive) and 0.00583 (inactive), respectively. In addition, the NADPH fluorescence slope in assay [5] is -9.9e-05 (inactive).
